Laboratory results from ChEMBL document CHEMBL1138430, “Novel tetrahydroisoquinolines are histamine H3 antagonists and serotonin reuptake inhibitors” (Bioorg Med Chem Lett, 2007).

Key:
[1] = molecular target: Sodium-dependent serotonin transporter (Homo sapiens, UniProt P31645); assay: Binding affinity at human SERT
Histamine H3 receptor [2] = molecular target: T1, Histamine H3 receptor (Homo sapiens, UniProt Q9Y5N1); assay: Binding affinity at human histamine H3 receptor
Histamine H3 receptor [3] = molecular target: T1, Histamine H3 receptor; assay: Antagonist activity at human histamine H3 receptor; format: functional; conditions: read-out: pA2 (converted)
[4] = molecular target: Sodium-dependent serotonin transporter (Rattus norvegicus, UniProt P31652); assay: Binding affinity at rat SERT
[5] = Plasma clearance in po and iv dosed rat; format: ADME, organism-based
[6] = (§1) Volume of distribution at steady state in po and iv dosed rat; format: ADME, organism-based; conditions: in vivo, read-out: Vdss
[7] = (§2) Half life in po and iv dosed rat; format: ADME, organism-based; conditions: in vivo
[8] = (§3) Bioavailability in po dosed rat; format: ADME, organism-based; conditions: in vivo
Rattus norvegicus [9] = assay: as §1; format: ADME, organism-based; conditions: in vivo
Rattus norvegicus [10] = assay: as §2; format: ADME, organism-based; conditions: in vivo
Rattus norvegicus [11] = assay: as §3; format: ADME, organism-based; conditions: in vivo
[12] = Cmax in rat brain at 10 mg/kg, po; format: ADME, organism-based; parameters: dose 10 mg/kg, route oral
[13] = test system: Voltage-gated potassium channel; assay: Binding affinity for potassium channel at 1 uM; format: protein assay; conditions: human
[14] = test system: Voltage-gated calcium channel; assay: Binding affinity for calcium channel at 1 uM; format: protein-complex assay; conditions: human
[15] = molecular target: Sodium-dependent noradrenaline transporter (Homo sapiens, UniProt P23975); assay: Inhibition of [3H]nisoxetine uptake in human NET expressed in MDCK cells; format: cell-based
[16] = molecular target: Sodium-dependent dopamine transporter (Homo sapiens, UniProt Q01959); assay: Inhibition of [3H]WIN-uptake in human DAT expressed in CHO cells; format: cell-based
Outline: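 Human DAT expressed in CHO cells; membranes were incubated on ice for 2 h with 10.9 nM [3H]-WIN 35,428, then harvested by rapid filtration. Nonspecific binding was defined with GBR-12909. Ki values are means of at least three experiments run in triplicate, with SEM.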

Rattus norvegicus [17] = organism: Rattus norvegicus; assay: Ex vivo receptor occupancy at SERT in rat; format: functional
Rattus norvegicus [18] = organism: Rattus norvegicus; assay: Ex vivo receptor occupancy at histamine H3 receptor in rat; format: functional
Brain = assay: Drug level in rat brain at 0.1 mg/kg; format: ADME, organism-based; parameters: dose 0.1 mg/kg; conditions: in vivo, read-out: Drug uptake

T1 sequence (Q9Y5N1 whole entry): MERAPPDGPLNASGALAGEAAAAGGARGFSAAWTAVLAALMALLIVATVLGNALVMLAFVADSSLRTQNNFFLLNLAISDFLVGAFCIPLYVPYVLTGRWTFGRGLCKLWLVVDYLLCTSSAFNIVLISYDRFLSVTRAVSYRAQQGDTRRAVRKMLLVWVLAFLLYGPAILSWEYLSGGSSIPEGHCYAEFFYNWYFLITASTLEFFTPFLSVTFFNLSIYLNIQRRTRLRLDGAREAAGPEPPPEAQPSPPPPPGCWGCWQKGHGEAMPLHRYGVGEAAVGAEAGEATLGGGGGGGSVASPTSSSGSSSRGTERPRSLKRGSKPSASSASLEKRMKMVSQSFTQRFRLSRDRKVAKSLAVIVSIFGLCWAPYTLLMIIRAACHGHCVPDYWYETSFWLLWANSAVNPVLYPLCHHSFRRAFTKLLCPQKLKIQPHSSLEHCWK
Sequence of Sodium-dependent serotonin transporter (Rattus norvegicus, UniProt P31652) (P31652 whole entry): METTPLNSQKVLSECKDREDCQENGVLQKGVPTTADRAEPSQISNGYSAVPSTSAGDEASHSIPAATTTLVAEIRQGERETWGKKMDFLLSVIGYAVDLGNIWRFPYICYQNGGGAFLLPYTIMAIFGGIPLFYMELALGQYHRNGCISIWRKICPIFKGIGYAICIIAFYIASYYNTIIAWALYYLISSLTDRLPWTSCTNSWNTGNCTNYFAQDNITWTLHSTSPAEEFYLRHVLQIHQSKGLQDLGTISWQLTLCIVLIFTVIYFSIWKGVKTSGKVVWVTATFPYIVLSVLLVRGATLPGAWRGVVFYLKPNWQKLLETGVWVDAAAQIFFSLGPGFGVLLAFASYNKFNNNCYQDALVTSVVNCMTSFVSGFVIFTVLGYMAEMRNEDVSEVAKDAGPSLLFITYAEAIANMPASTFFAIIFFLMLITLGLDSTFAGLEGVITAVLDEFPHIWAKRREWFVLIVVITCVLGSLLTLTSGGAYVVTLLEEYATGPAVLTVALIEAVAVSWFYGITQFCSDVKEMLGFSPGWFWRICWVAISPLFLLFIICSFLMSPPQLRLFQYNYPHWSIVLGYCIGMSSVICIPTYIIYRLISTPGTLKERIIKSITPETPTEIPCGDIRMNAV
Sequence of Sodium-dependent serotonin transporter (Homo sapiens, UniProt P31645) (P31645 whole entry): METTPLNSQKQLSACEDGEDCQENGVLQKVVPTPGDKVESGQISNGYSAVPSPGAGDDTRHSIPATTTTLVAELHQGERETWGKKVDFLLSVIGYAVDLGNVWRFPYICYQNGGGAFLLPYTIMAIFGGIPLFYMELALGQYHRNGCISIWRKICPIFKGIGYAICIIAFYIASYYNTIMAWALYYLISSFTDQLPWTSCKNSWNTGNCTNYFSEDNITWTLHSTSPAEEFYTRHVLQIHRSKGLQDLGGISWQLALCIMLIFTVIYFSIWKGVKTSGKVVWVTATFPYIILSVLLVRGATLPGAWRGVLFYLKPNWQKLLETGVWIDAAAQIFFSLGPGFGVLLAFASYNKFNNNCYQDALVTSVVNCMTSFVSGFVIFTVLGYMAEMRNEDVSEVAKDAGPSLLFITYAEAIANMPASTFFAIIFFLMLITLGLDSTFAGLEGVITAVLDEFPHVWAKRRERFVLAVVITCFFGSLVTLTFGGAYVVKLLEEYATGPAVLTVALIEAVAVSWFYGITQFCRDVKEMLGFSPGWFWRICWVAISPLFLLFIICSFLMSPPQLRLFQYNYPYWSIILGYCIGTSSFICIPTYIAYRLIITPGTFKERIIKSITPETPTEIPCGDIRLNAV
Sequence of Sodium-dependent dopamine transporter (Q01959 whole entry): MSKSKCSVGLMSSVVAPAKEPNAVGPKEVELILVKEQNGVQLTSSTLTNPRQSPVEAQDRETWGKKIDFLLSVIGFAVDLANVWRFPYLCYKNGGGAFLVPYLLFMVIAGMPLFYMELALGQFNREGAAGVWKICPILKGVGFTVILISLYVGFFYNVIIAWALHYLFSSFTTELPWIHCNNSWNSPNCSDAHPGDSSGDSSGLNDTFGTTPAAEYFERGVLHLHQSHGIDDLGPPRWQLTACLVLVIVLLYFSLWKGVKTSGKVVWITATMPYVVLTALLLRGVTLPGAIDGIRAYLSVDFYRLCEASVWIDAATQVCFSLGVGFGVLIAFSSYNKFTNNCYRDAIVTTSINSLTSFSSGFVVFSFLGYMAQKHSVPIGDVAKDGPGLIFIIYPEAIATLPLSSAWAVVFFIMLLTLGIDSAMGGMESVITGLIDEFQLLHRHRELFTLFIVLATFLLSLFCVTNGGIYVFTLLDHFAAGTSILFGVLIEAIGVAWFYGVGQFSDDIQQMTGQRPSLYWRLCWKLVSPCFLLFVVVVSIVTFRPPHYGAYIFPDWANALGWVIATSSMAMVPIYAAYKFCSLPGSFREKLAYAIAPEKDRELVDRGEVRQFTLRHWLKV
Sequence of Sodium-dependent noradrenaline transporter (P23975 whole entry): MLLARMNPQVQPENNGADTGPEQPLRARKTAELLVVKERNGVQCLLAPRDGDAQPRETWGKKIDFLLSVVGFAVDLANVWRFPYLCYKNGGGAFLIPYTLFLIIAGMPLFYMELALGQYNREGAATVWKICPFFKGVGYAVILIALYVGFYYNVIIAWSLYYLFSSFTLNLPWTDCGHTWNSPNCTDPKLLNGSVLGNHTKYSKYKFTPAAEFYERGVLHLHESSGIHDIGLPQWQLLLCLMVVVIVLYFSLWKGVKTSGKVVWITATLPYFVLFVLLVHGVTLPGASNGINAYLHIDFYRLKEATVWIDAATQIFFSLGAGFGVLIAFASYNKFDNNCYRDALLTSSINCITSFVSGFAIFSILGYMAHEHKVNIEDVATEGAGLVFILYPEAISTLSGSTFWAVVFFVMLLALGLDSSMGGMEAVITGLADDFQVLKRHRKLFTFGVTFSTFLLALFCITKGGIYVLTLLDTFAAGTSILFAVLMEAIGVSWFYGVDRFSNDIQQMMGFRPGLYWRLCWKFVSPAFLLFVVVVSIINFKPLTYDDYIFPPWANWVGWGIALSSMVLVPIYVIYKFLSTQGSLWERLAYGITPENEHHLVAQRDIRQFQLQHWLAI

SMILES	Ki [1] [nM]	Ki (Histamine H3 receptor [2]) [nM]	Kb (Histamine H3 receptor [3]) [nM]	Ki [4] [nM]	also measured
CN1Cc2cc(OCCCN3CCC(F)CC3)ccc2C(c2ccc(OC(F)F)cc2)C1 (stereo unspecified)	4.3	10	4.37	–	–
CN1Cc2cc(OCCCN3CCC(F)CC3)ccc2C(c2ccc(Cl)cc2)C1 (stereo unspecified)	–	8.3	–	16	–
CSc1ccc(C2CN(C)Cc3cc(OCCCN4CCC(F)CC4)ccc32)cc1 (stereo in doubt; 12o)	8.8	–	–	2.3	–
CN1Cc2cc(OCCCN3CCC(F)CC3)ccc2C(c2cc(Cl)ccc2Cl)C1 (stereo unspecified)	107	9.3	4.57	120	–
COc1cccc(C2CN(C)Cc3cc(OCCCN4CCC(F)CC4)ccc32)c1 (stereo unspecified)	4.3	2	0.851	4.3	–
CN1Cc2cc(OCCCN3CCC(F)CC3)ccc2C(c2cccc(C(F)(F)F)c2)C1 (stereo unspecified)	15	11	–	30	–
CN1Cc2cc(OCCCN3CCC(F)CC3)ccc2C(c2ccc(SC(F)(F)F)cc2)C1 (stereo unspecified)	34	46	–	36	–
Cc1ccc(C2CN(C)Cc3cc(OCCCN4CCC(F)CC4)ccc32)cc1 (stereo unspecified)	13	8.3	–	4.4	–
CN1Cc2cc(OCCCN3CCC(F)CC3)ccc2C(c2cccc(Cl)c2)C1 (stereo unspecified)	24	–	1.38	–	–
COc1ccc(C2CN(C)Cc3cc(OCCCN4CCC(F)CC4)ccc32)cc1Cl (stereo unspecified)	5.7	9.7	6.17	5.3	–
CCOc1ccc(C2CN(C)Cc3cc(OCCCN4CCC(F)CC4)ccc32)cc1 (stereo unspecified)	4.7	7.3	–	2.7	clearance [5]: 29.9 mL/min/kg; Vd [6]: 15.5 L/kg; half-life [7]: 10.3 h; bioavailability [8]: 11%
CN1Cc2cc(OCCCN3CCC(F)CC3)ccc2C(c2ccc(Cl)c(Cl)c2)C1 (stereo unspecified)	21	31	33.1	8.3	–
CN1Cc2cc(OCCCN3CCC(F)CC3)ccc2C(c2ccc(C#N)cc2)C1 (stereo unspecified)	16	3.5	1.41	7.8	–
COc1ccc(C2CN(C)Cc3cc(OCCCN4CCC(F)CC4)ccc32)cc1 (racemic)	2.7	–	–	1.7	Vdss (Rattus norvegicus [9]): 19.9 L/kg; t1/2 (Rattus norvegicus [10]): 16 h; F (Rattus norvegicus [11]): 6%; Cmax [12]: 1500 nM
COc1ccc([C@H]2CN(C)Cc3cc(OCCCN4CCOC[C@@H]4C)ccc32)cc1	–	6.9	2.95	–	–
CN1Cc2cc(OCCCN3CCC(F)CC3)ccc2C(c2ccccc2)C1 (stereo unspecified)	46	3.3	0.724	–	–
CN1Cc2cc(OCCCN3CCC(F)CC3)ccc2C(c2ccc(C(F)(F)F)cc2)C1 (stereo unspecified)	8.6	18	–	14	–
COc1ccc(C2CN(C)Cc3cc(OCCCN4CCC(F)CC4)ccc32)cc1 (stereo in doubt; 12b)	–	–	–	–	clearance [5]: 32.3 mL/min/kg; Vdss (Rattus norvegicus [9]): 5.1 L/kg; half-life [7]: 13.3 h; F (Rattus norvegicus [11]): 13%
COc1ccc(C2CN(C)Cc3cc(OCCCN4CCC(F)CC4)ccc32)cc1 (single isomer, unassigned; (-))	9.3	–	–	4.5	–
CN1Cc2cc(OCCCN3CCC(F)CC3)ccc2C(c2ccc(S(C)(=O)=O)cc2)C1 (stereo unspecified)	135	–	–	22	–
CSc1ccc(C2CN(C)Cc3cc(OCCCN4CCC(F)CC4)ccc32)cc1 (stereo in doubt; (-)/-12p)	4.2	–	–	5	–
COc1ccc(C2CN(C)Cc3cc(OCCCN4CCOCC4)ccc32)cc1 (stereo unspecified)	–	–	2.29	–	–
CN1Cc2cc(OCCCN3CCC(F)CC3)ccc2C(c2ccccc2Cl)C1 (stereo unspecified)	18	5.6	–	17	–
CSc1ccc(C2CN(C)Cc3cc(OCCCN4CCC(F)CC4)ccc32)cc1 (racemic)	–	–	–	2	Activity [13]: Not Active; Activity [14]: Not Active; Ki [15]: 118 nM; Ki [16]: 46 nM; clearance [5]: 18.5 mL/min/kg; Vd [6]: 9.6 L/kg; half-life [7]: 9.9 h; bioavailability [8]: 21%; Cmax [12]: 2400 nM; ED50 (Rattus norvegicus [17]): 0.1 mg/kg; ED50 (Rattus norvegicus [18]): 0.05 mg/kg; concentration (Brain): 130 nM
